Laboratory results taken from ChEMBL document CHEMBL1137810, “Dammarane-type Saponins from Panax japonicus and their neurite outgrowth activity in SK-N-SH cells” (J Nat Prod, 2002).

Columns and labels:
SK-N-SH [1] = assay: Induction of neurite outgrowth in human SK-N-SH cells at 100 uM after 5 days relative to control; assay type: functional
Summary of the method: (§1)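 SK-N-SH cells were plated at 4.7 × 10^4 cell/mL in gridded 60 mm dishes. Compound was added once at the start of culture, with 0.1% DMSO vehicle as control. After 5 days, 100-300 cells in four 650 × 430 µm areas were scored for the percentage bearing neurites longer than 50 µm, expressed as % of control. Values are mean ± sem of eight sights; Student's t-test, P < 0.05.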

SK-N-SH [2] = assay: Effect on neurite outgrowth activity in human SK-N-SH cells assessed as increase in number of vericosites at 100 uM after 5 days; assay type: functional
Summary of the method: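 Human SK-N-SH cells plated at 4.7 × 10^4 cell/mL in gridded 60 mm dishes. Compound added once at culture start at 100 µM; vehicle 0.1% DMSO. Cells examined after 5 days in four areas (650 × 430 µm). Varicosity number counted per cell, 40 cells per value, mean ± sem. Compared with control by Student's t-test, P < 0.05.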

SK-N-SH [3] = assay: Induction of neurite outgrowth in human SK-N-SH cells at 10 uM after 5 days relative to control; assay type: functional; summary of the method: as §1
SK-N-SH [4] = assay: Cytotoxicity against human SK-N-SH cells at 100 uM; assay type: cell-based

| Compound | Activity (SK-N-SH [1]) [%] | also measured |
| --- | --- | --- |
| CC(C)=CCC[C@](C)(O[C@@H]1O[C@H](CO)[C@@H](O)[C@H](O)[C@H]1O)[C@H]1CC[C@]2(C)[C@@H]1[C@H](O)C[C@@H]1[C@@]3(C)CC[C@H](O)C(C)(C)[C@@H]3[C@@H](O[C@@H]3O[C@H](CO)[C@@H](O)[C@H](O)[C@H]3O[C@@H]3O[C@@H](C)[C@H](O)[C@@H](O)[C@H]3O)C[C@]12C [GINSENOSIDE RE] | 83.5 | – |
| CC(C)(O)[C@@H]1CC[C@@](C)([C@H]2CC[C@]3(C)[C@@H]2[C@H](O)C[C@@H]2[C@@]4(C)CC[C@H](O)C(C)(C)[C@@H]4[C@@H](O[C@@H]4O[C@H](CO[C@H]5O[C@H](CO)[C@@H](O)[C@H](O)[C@H]5O)[C@@H](O)[C@H](O)[C@H]4O[C@@H]4OC[C@@H](O)[C@H](O)[C@H]4O)C[C@]23C)O1 | 104.1 | – |
| CC(C)=CCC[C@](C)(O[C@@H]1O[C@H](CO)[C@@H](O)[C@H](O)[C@H]1O)[C@H]1CC[C@]2(C)[C@@H]1[C@H](O)C[C@@H]1[C@@]3(C)CC[C@H](O)C(C)(C)[C@@H]3[C@@H](O[C@@H]3O[C@H](CO)[C@@H](O)[C@H](O)[C@H]3O[C@@H]3OC[C@@H](O)[C@H](O)[C@H]3O)C[C@]12C [NOTOGINSENOSIDE R1] | 84.6 | – |
| CC(=O)OC[C@H]1O[C@@H](O[C@H]2C[C@]3(C)[C@H](C[C@@H](O)[C@@H]4[C@@H]([C@]5(C)CC[C@@H](C(C)(C)O)O5)CC[C@]43C)[C@@]3(C)CC[C@H](O)C(C)(C)[C@H]23)[C@H](O[C@@H]2OC[C@@H](O)[C@H](O)[C@H]2O)[C@@H](O)[C@@H]1O [GINSENOSIDE R2] | 97 | – |
| CC(C)=CCC[C@](C)(O[C@@H]1O[C@H](CO[C@@H]2OC[C@@H](O)[C@H](O)[C@H]2O)[C@@H](O)[C@H](O)[C@H]1O)[C@H]1CC[C@]2(C)[C@@H]1[C@H](O)C[C@@H]1[C@@]3(C)CC[C@H](O[C@@H]4O[C@H](CO)[C@@H](O)[C@H](O)[C@H]4O[C@@H]4O[C@H](CO)[C@@H](O)[C@H](O)[C@H]4O)C(C)(C)[C@@H]3CC[C@]12C [GINSENOSIDE RB3] | 228 | Activity (SK-N-SH [2]): 0.8 |
| C[C@@H]1O[C@@H](O[C@H]2[C@H](O[C@H]3C[C@]4(C)[C@H](C[C@@H](O)[C@@H]5[C@@H]([C@]6(C)CC[C@@H](C(C)(C)O)O6)CC[C@]54C)[C@@]4(C)CC[C@H](O)C(C)(C)[C@H]34)O[C@H](CO)[C@@H](O)[C@@H]2O)[C@H](O)[C@H](O)[C@H]1O | – | Activity (SK-N-SH [3]): 103%; Activity (SK-N-SH [4]): Toxic |
| CC(C)=CCC[C@](C)(O[C@@H]1O[C@H](CO[C@@H]2O[C@H](CO)[C@@H](O)[C@H](O)[C@H]2O)[C@@H](O)[C@H](O)[C@H]1O)[C@H]1CC[C@]2(C)[C@@H]1[C@H](O)C[C@@H]1[C@@]3(C)CC[C@H](O[C@@H]4O[C@H](CO)[C@@H](O)[C@H](O)[C@H]4O[C@@H]4O[C@H](CO)[C@@H](O)[C@H](O)[C@H]4O)C(C)(C)[C@@H]3CC[C@]12C [GINSENOSIDE RB1] | 178 | Activity (SK-N-SH [2]): 0.93 |
| CC(C)(O)[C@@H]1CC[C@@](C)([C@H]2CC[C@]3(C)[C@@H]2[C@H](O)C[C@@H]2[C@@]4(C)CC[C@H](O)C(C)(C)[C@@H]4[C@@H](O[C@@H]4O[C@H](CO)[C@@H](O)[C@H](O)[C@H]4O)C[C@]23C)O1 | 91.4 | – |
| CC(C)(O)[C@@H]1CC[C@@](C)([C@H]2CC[C@]3(C)[C@@H]2[C@H](O)C[C@@H]2[C@@]4(C)CC[C@H](O)C(C)(C)[C@@H]4[C@@H](O[C@@H]4O[C@H](CO)[C@@H](O)[C@H](O)[C@H]4O[C@@H]4OC[C@@H](O)[C@H](O)[C@H]4O)C[C@]23C)O1 [MAJONOSIDE R2] | 109.6 | – |
| CC(C)=CCC[C@](C)(O[C@@H]1O[C@H](CO)[C@@H](O)[C@H](O)[C@H]1O)[C@H]1CC[C@]2(C)[C@@H]1[C@H](O)C[C@@H]1[C@@]3(C)CC[C@H](O)C(C)(C)[C@@H]3[C@@H](O[C@@H]3O[C@H](CO)[C@@H](O)[C@H](O)[C@H]3O)C[C@]12C [GINSENOSIDE RG1] | 107.3 | – |
| CC(C)=CCC[C@](C)(O[C@@H]1O[C@H](CO)[C@@H](O)[C@H](O)[C@H]1O)[C@H]1CC[C@]2(C)[C@@H]1[C@H](O)C[C@@H]1[C@@]3(C)CC[C@H](O)C(C)(C)[C@@H]3[C@@H](O[C@@H]3O[C@H](CO)[C@@H](O)[C@H](O)[C@H]3O[C@@H]3O[C@H](CO)[C@@H](O)[C@H](O)[C@H]3O)C[C@]12C | 96.6 | – |
| CC(=O)OC[C@H]1O[C@@H](O[C@H]2C[C@]3(C)[C@H](C[C@@H](O)[C@@H]4[C@@H]([C@]5(C)CC[C@@H](C(C)(C)O)O5)CC[C@]43C)[C@@]3(C)CC[C@H](O)C(C)(C)[C@H]23)[C@H](O[C@@H]2O[C@H](C)[C@@H](O)[C@H](O)[C@@H]2O)[C@@H](O)[C@@H]1O [VINA-GINSENOSIDE R1] | 82.2 | – |
| CC(C)=CCC[C@](C)(O[C@@H]1O[C@H](CO[C@@H]2O[C@H](CO)[C@@H](O)[C@H](O)[C@H]2O)[C@@H](O)[C@H](O)[C@H]1O)[C@H]1CC[C@]2(C)[C@@H]1[C@H](O)C[C@@H]1[C@@]3(C)CC[C@H](O[C@@H]4O[C@H](CO)[C@@H](O)[C@H](O)[C@H]4O[C@@H]4O[C@H](CO)[C@@H](O)[C@H](O)[C@H]4O[C@@H]4OC[C@@H](O)[C@H](O)[C@H]4O)C(C)(C)[C@@H]3CC[C@]12C [NOTOGINSENOSIDE FA] | 147 | Activity (SK-N-SH [2]): 0.53 |
